Laboratory results reported in ChEMBL document CHEMBL2203273, “Prostratin and 12-O-tetradecanoylphorbol 13-acetate are potent and selective inhibitors of Chikungunya virus replication” (J Nat Prod, 2012).

How the values were obtained:
[1] = tested on: Semliki Forest virus; assay: Antiviral activity against Semliki forest virus infected in african green monkey Vero cells assessed as inhibition of virus-induced cytopathic effect incubated for 6 to 7 days by MTS assay; assay type: functional, organism-based
How it was run: (§1)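 Serial dilutions in MEM Rega3 with 2% FCS, L-glutamine and bicarbonate, added with 4× virus dilution and Vero cells (25 000 cells/well, subcultured 1:4, grown 7 days). Incubated 6−7 days, 37 °C, 5% CO2. Read-out is 5% MTS for 1.5 h, absorbance 498 nm. Data are percent of controls, EC50 from dose–response curves. Wells with >50% protection checked microscopically for CPE or altered morphology. Multiple independent experiments.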

[2] = Cytotoxicity against african green monkey Vero cells by MTS assay; assay type: cell-based; conditions: chlorocebus sabaeus
How it was run: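 Vero cells (25 000/well) with serial compound dilutions in MEM Rega3 with 2% FCS, no virus, for 6−7 days at 37 °C, 5% CO2. Overall metabolism read by 5% MTS for 1.5 h, absorbance 498 nm. Uninfected control OD 0.6−0.8. CC50 is the concentration inhibiting metabolism by 50%, from dose–response curves. Multiple independent experiments.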

[3] = Selectivity index, ratio of CC50 for african green monkey Vero cells to EC50 for Chikungunya virus 899; assay type: toxicity, cell-based; conditions: read-out: Ratio CC50/EC50
[4] = tested on: Sindbis virus; assay: Antiviral activity against Sindbis virus HRsp infected in african green monkey Vero cells assessed as inhibition of virus-induced cytopathic effect incubated for 6 to 7 days by MTS assay; assay type: functional, organism-based; how it was run: as §1
[5] = tested on: Chikungunya virus; assay: Antiviral activity against Chikungunya virus 899 infected in african green monkey Vero cells assessed as inhibition of virus-induced cytopathic effect incubated for 6 to 7 days by MTS assay; assay type: functional, cell-based; conditions: Chikungunya virus, 899, Vero; how it was run: as §1

Structure (SMILES) | EC50 [1] [µM] | CC50 [2] [µM] | selectivity ratio [3] | EC50 [4] [µM] | EC50 [5] [µM]
CCCCCCCCCCCCCC(=O)O[C@@H]1[C@@H](C)[C@@]2(O)[C@@H](C=C(CO)C[C@]3(O)C(=O)C(C)=C[C@@H]23)[C@@H]2C(C)(C)[C@]12OC(C)=O [PHORBOL MYRISTATE ACETATE] | > 162 | 5.7 | 1960 | 2.2 | 0.0029
CC1=C[C@H]2[C@@]3(O)[C@H](C)[C@@H](O)[C@]4(O)[C@H]([C@@H]3C=C(CO)C[C@]2(O)C1=O)C4(C)C [PHORBOL] | > 274 | > 343 | > 1 | > 274 | > 343
CCN(CC)CCCC(C)Nc1ccnc2cc(Cl)ccc12 (stereo not given) [CHLOROQUINE] | 14 | 89 |  | 11 | 11
CCCCCCCCCCCC(=O)O[C@@H]1[C@@H](C)[C@@]2(O)[C@@H](C(=O)C(CO)=C[C@]3(O)C(=O)C(C)=C[C@@H]23)[C@@H]2C(C)(C)[C@]12OC(C)=O [TRIGOWIIN A] |  | > 100 | > 2.3 |  | 43.5
CC(=O)O[C@@]12C[C@@H](C)[C@@]3(O)[C@@H](C=C(CO)C[C@]4(O)C(=O)C(C)=C[C@@H]34)[C@@H]1C2(C)C [PROSTRATIN] | > 256 | 79 | 30.3 | > 256 | 2.6
CCCCCCCCCCCCCC(=O)O[C@@H]1[C@@H](C)[C@@]2(O)[C@@H](C=C(CO)C[C@@]3(O)C(=O)C(C)=C[C@@H]23)[C@@H]2C(C)(C)[C@]12OC(C)=O |  | 5.3 | 1.9 |  | 2.8
